SMILES strings stand for the structures. Active and inactive are the calls of the source. No cut-off for these calls is given here.

From ChEMBL document CHEMBL1250448, “Inhibitor hijacking of Akt activation” (Nat Chem Biol, 2009) come the findings set out here.

Assay [1] addresses cGMP-dependent protein kinase 2 (Homo sapiens) (UniProt Q13237). Kind of assay: Inhibition of PRKG2 at 1 uM in presence of 10 uM ATP by Select Screen kinase assay relative to untreated control.
For assay [2], the system named is Proto-oncogene tyrosine-protein kinase receptor Ret (Homo sapiens), P07949 [V804L]. Kind of assay: Inhibition of RET V804L mutant at 1 uM in presence of 10 uM ATP by Select Screen kinase assay relative to untreated control. The procedure, abridged: (§1)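 Commercial SelectScreen profiling panel of 220 purified kinases. Each kinase was tested at a single inhibitor concentration of 1 μM, and activity was expressed as percent inhibition.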
Chain of Proto-oncogene tyrosine-protein kinase receptor Ret (Homo sapiens), P07949 [V804L] (P07949 whole entry V804L): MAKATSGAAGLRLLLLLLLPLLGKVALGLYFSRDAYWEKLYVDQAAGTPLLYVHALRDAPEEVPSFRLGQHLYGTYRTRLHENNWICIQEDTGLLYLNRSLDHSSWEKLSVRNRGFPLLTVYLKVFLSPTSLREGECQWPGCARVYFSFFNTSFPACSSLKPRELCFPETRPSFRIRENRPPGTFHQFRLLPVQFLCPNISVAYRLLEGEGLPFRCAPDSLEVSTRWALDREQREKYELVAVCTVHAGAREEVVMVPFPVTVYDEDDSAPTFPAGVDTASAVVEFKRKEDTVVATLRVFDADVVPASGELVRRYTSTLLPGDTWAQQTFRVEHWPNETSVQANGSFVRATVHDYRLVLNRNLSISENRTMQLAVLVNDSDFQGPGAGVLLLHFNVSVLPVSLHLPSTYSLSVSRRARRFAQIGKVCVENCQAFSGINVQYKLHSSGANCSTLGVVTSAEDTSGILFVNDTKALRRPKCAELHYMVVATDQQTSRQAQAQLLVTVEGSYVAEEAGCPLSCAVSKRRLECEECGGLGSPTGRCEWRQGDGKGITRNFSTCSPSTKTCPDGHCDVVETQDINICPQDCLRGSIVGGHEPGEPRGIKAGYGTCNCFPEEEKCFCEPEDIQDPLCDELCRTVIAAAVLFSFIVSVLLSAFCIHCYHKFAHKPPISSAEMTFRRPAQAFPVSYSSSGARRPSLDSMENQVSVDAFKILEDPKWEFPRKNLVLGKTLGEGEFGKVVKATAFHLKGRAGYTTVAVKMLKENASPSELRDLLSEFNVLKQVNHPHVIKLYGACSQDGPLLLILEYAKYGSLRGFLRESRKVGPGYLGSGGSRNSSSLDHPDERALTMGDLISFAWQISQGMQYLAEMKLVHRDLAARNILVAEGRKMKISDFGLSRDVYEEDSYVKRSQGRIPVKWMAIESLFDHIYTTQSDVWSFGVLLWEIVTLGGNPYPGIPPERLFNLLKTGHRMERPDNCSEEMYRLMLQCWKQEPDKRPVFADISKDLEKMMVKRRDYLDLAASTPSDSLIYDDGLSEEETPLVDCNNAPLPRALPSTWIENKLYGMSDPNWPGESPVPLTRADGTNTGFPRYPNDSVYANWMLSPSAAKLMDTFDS

Assay [3] deals with Proto-oncogene tyrosine-protein kinase receptor Ret (Homo sapiens), P07949 [Y791F]. Kind of assay: Inhibition of RET Y791F mutant at 1 uM in presence of 10 uM ATP by Select Screen kinase assay relative to untreated control. The procedure, abridged: (§2)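 Profiling panel of 220 purified kinases (SelectScreen), each compound tested at 1 μM. Read-out is percent inhibition of kinase activity.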
Chain of Proto-oncogene tyrosine-protein kinase receptor Ret (Homo sapiens), P07949 [Y791F] (P07949 whole entry Y791F): as the sequence (P07949 whole entry V804L) above, with Y791F, L804V counted along it

The target of assay [4] is Tyrosine-protein kinase ABL2 (Homo sapiens) (UniProt P42684). Kind of assay: Inhibition of ABL2 at 1 uM in presence of 10 uM ATP by Select Screen kinase assay relative to untreated control. In a few lines: (§3)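 Single-point screen at 1 μM against a panel of 220 purified kinases, run by Invitrogen staff as a SelectScreen profiling service. Read-out is percent inhibition of kinase activity.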

Assay [5] deals with Calcium/calmodulin-dependent protein kinase type 1D (Homo sapiens) (UniProt Q8IU85). In words: Inhibition of CAMK1D at 1 uM in presence of 10 uM ATP by Select Screen kinase assay relative to untreated control. In a few lines:
as §3

In assay [6] the target is Rho-associated protein kinase 1 (Homo sapiens) (UniProt Q13464). Kind of assay: Inhibition of ROCK1 at 1 uM in presence of 10 uM ATP by Select Screen kinase assay relative to untreated control.
Chain of Rho-associated protein kinase 1 (Homo sapiens) (Q13464 2-1354 limits assumed): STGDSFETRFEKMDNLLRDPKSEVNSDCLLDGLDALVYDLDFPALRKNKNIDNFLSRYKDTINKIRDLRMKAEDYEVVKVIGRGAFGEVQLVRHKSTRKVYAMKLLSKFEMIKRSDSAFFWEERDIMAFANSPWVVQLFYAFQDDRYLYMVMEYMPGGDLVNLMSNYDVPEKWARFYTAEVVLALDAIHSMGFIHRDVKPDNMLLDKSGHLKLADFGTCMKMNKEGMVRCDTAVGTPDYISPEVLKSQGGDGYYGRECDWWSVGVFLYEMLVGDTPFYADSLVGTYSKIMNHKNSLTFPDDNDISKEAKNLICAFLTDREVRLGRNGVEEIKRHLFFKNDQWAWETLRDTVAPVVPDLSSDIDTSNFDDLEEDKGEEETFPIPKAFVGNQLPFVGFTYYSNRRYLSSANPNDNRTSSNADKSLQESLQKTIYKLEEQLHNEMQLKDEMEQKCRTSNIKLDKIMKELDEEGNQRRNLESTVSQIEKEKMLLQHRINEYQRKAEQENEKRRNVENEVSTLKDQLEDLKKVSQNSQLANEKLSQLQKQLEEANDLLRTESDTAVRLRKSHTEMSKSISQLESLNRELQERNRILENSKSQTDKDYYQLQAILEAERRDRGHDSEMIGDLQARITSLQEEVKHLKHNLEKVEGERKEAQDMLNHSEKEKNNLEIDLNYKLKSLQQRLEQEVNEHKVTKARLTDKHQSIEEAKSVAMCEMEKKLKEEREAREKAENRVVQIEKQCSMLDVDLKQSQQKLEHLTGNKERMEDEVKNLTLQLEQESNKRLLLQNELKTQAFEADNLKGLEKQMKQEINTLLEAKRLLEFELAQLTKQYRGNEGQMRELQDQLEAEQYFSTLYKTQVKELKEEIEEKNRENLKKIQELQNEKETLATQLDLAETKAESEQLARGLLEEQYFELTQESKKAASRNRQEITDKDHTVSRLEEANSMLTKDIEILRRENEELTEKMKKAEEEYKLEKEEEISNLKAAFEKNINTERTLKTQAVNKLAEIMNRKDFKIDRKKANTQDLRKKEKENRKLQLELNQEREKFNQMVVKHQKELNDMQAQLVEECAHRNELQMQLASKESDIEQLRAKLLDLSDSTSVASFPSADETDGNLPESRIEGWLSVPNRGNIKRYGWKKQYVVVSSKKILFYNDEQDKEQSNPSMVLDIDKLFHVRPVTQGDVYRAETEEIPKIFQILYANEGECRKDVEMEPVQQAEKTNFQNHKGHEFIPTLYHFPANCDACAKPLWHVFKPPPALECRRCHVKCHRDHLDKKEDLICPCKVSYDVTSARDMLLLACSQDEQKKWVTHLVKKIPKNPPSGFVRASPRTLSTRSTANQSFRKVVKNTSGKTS
The target in assay [7] is Rho-associated protein kinase 2 (Homo sapiens) (UniProt O75116). Kind of assay: Inhibition of ROCK2 at 1 uM in presence of 10 uM ATP by Select Screen kinase assay relative to untreated control. The procedure, abridged: as §2
The target in assay [8] is Serine/threonine-protein kinase 4 (Homo sapiens) (UniProt Q13043). Kind of assay: Inhibition of STK4 at 1 uM in presence of 10 uM ATP by Select Screen kinase assay relative to untreated control. In a few lines: as §1
Assay [9] deals with Aurora kinase A (Homo sapiens) (UniProt O14965). Kind of assay: Inhibition of STK6 at 1 uM in presence of 10 uM ATP by Select Screen kinase assay relative to untreated control. The procedure, abridged:
as §1

In assay [10] the target is Calcium/calmodulin-dependent protein kinase type IV (Homo sapiens) (UniProt Q16566). Kind of assay: Inhibition of CAMK4 at 1 uM in presence of 10 uM ATP by Select Screen kinase assay relative to untreated control. In a few lines:
as §3

Assay [11] addresses Dual specificity tyrosine-phosphorylation-regulated kinase 1B (Homo sapiens) (UniProt Q9Y463). In words: Inhibition of DYRK1B at 1 uM in presence of 10 uM ATP by Select Screen kinase assay relative to untreated control. The procedure, abridged:
(§4)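 Part of a 220-kinase panel of purified kinases, each tested with compound at 1 μM. Percent inhibition was measured in the Invitrogen SelectScreen profiling assay.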

Assay [12] has as its target Dual specificity tyrosine-phosphorylation-regulated kinase 3 (Homo sapiens) (UniProt O43781). In words: Inhibition of DYRK3 at 1 uM in presence of 10 uM ATP by Select Screen kinase assay relative to untreated control. In a few lines:
as §4

For assay [13], the target named is Ephrin type-A receptor 3 (Homo sapiens) (UniProt P29320). Kind of assay: Inhibition of EPHA3 at 1 uM in presence of 10 uM ATP by Select Screen kinase assay relative to untreated control. In a few lines: as §4
Assay [14] addresses Glycogen synthase kinase-3 beta (Homo sapiens) (UniProt P49841). Kind of assay: Inhibition of GSK3B at 1 uM in presence of 10 uM ATP by Select Screen kinase assay relative to untreated control. In a few lines:
as §4

In assay [15] the target is Insulin receptor (Homo sapiens) (UniProt P06213). In words: Inhibition of INSR at 1 uM in presence of 10 uM ATP by Select Screen kinase assay relative to untreated control.
Chain of Insulin receptor (Homo sapiens) (P06213 28-758 limits assumed): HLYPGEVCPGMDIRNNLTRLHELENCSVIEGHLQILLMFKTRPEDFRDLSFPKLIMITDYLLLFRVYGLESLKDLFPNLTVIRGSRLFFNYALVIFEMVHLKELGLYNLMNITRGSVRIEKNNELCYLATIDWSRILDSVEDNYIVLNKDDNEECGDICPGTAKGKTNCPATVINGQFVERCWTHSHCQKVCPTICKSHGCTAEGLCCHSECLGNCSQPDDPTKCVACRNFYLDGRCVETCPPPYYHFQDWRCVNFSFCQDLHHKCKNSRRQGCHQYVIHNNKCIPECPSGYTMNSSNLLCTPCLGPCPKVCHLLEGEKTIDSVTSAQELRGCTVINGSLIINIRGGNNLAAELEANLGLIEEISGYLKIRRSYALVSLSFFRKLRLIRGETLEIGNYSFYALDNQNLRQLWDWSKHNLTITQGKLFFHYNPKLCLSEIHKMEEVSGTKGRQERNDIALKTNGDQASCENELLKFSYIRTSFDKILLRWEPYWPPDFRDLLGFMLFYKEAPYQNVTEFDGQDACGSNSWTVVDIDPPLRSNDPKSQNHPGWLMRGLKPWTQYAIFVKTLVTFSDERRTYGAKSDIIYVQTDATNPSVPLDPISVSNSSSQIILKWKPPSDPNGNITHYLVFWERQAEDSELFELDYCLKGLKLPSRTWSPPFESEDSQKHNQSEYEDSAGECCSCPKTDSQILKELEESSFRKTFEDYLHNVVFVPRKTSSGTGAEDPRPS
Chain of Insulin receptor (Homo sapiens) (P06213 763-1382 limits assumed): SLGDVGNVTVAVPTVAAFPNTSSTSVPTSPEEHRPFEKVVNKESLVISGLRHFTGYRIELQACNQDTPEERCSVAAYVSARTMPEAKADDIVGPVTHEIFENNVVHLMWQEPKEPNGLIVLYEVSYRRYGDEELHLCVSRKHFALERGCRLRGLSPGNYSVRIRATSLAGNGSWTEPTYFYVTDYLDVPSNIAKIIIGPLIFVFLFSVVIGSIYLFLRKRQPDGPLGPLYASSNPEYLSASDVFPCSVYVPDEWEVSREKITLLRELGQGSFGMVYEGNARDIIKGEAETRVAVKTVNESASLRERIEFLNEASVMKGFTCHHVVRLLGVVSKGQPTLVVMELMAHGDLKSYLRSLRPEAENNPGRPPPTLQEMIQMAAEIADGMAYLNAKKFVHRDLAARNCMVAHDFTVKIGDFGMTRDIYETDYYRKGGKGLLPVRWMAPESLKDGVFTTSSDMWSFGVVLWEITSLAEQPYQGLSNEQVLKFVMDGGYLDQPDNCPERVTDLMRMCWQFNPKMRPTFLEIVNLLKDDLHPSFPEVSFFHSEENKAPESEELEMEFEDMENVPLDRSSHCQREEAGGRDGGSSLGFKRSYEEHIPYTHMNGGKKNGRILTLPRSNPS
Assay [16] addresses Tyrosine-protein kinase ITK/TSK (Homo sapiens) (UniProt Q08881). Kind of assay: Inhibition of ITK at 1 uM in presence of 10 uM ATP by Select Screen kinase assay relative to untreated control.
Assay [17] has as its target Tyrosine-protein kinase JAK3 (Homo sapiens) (UniProt P52333). Kind of assay: Inhibition of JAK3 at 1 uM in presence of 10 uM ATP by Select Screen kinase assay relative to untreated control. The procedure, abridged:
(§5)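 Single-concentration profiling at 1 μM against a panel of 220 purified kinases, run as an outsourced SelectScreen kinase profiling service. Activity is expressed as percent inhibition.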

In assay [18] the target is Mast/stem cell growth factor receptor Kit (Homo sapiens) (UniProt P10721). In words: Inhibition of KIT at 1 uM in presence of 100 uM ATP by Select Screen kinase assay relative to untreated control. The procedure, abridged: as §5
The target of assay [19] is Mitogen-activated protein kinase kinase kinase kinase 4 (Homo sapiens) (UniProt O95819). In words: Inhibition of MAP4K4 at 1 uM in presence of 10 uM ATP by Select Screen kinase assay relative to untreated control.
In assay [20] the target is Tyrosine-protein kinase Mer (Homo sapiens) (UniProt Q12866). Kind of assay: Inhibition of MERTK at 1 uM in presence of 10 uM ATP by Select Screen kinase assay relative to untreated control. The procedure, abridged:
as §5

Assay [21] deals with Platelet-derived growth factor receptor beta (Homo sapiens) (UniProt P09619). In words: Inhibition of PDGFRbeta at 1 uM in presence of 100 uM ATP by Select Screen kinase assay relative to untreated control.
Assay [22] deals with Serine/threonine-protein kinase N1 (Homo sapiens) (UniProt Q16512). In words: Inhibition of PKN1 at 1 uM in presence of 10 uM ATP by Select Screen kinase assay relative to untreated control. In a few lines:
as §2

The target of assay [23] is Serine/threonine-protein kinase PLK2 (Homo sapiens) (UniProt Q9NYY3). Kind of assay: Inhibition of PLK2 at 1 uM in presence of 10 uM ATP by Select Screen kinase assay relative to untreated control.
Chain of Serine/threonine-protein kinase PLK2 (Homo sapiens) (Q9NYY3 whole entry, looked up): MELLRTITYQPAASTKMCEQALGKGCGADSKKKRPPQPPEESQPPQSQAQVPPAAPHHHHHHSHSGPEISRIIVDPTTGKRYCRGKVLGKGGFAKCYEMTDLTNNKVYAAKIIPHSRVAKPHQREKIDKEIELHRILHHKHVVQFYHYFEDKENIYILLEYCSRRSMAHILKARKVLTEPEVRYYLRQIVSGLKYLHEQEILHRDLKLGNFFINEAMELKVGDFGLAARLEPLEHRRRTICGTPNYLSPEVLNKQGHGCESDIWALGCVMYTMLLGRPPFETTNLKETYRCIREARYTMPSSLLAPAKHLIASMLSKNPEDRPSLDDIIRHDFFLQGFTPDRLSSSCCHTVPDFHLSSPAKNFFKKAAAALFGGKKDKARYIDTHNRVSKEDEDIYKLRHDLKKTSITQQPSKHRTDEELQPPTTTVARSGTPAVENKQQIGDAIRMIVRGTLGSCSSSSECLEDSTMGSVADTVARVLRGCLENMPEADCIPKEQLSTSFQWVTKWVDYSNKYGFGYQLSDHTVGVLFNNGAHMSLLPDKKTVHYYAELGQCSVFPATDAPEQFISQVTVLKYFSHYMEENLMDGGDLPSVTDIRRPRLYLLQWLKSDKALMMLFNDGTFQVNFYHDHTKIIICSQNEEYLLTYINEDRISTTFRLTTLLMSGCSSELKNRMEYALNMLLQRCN
In assay [24] the target is cAMP-dependent protein kinase catalytic subunit alpha (Homo sapiens) (UniProt P17612). In words: Inhibition of PRKACA (PKA) at 1 uM in presence of 10 uM ATP by Select Screen kinase assay relative to untreated control.
Assay [25] has as its target RAC-alpha serine/threonine-protein kinase (Homo sapiens, UniProt P31749). In words: Induction of AKT1 Thr308 phosphorylation expressed in IGF1-stimulated HEK293 cells treated 20 mins before IGF1 stimulation by immunoblotting. The format is cell-based. The procedure, abridged: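 HEK293 cells (not transfected), serum-starved overnight, then given inhibitor for 20 min before 50 ng/ml IGF-1 for a further 10 min. Cells detached in ice-cold Ca/Mg-free PBS with 0.04% EDTA and lysed in Tris pH 7.5 Triton buffer with protease/phosphatase inhibitors. Lysates cleared at 14000 g, protein equalised by Bradford, and pThr308, pSer473 and GSK3β pSer9 read by immunoblot with ECL.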
In general terms: In western blotting, separated proteins are transferred to a membrane and probed.

Chain of Calcium/calmodulin-dependent protein kinase type IV (Homo sapiens) (Q16566 whole entry): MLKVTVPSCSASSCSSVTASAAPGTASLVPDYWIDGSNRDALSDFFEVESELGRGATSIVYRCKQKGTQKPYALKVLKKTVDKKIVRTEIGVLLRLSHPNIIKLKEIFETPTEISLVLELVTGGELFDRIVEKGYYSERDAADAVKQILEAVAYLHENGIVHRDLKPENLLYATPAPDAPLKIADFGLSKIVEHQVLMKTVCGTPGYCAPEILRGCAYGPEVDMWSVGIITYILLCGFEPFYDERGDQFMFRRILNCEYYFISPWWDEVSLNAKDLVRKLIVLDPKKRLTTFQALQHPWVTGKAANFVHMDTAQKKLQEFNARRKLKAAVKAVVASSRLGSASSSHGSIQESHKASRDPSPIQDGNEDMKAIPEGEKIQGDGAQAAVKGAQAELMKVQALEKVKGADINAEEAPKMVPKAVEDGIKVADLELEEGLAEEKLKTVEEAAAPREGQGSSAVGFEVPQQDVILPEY

On to `COc1ccccc1N1CCN(c2ncnc3[nH]nc(Br)c23)CC1`, for which the inhibition (as a rule, the drop in the measured response relative to a control, in per cent) in [1] is 92%; in [2] it was 66%; in assay [3], 48%; in assay [4] it was 4%; in assay [5] it was 24%; in assay [6], -2%. Further, the inhibition in assay [7] amounted to 2%; in [8], 19%; in [9], 22%; in assay [10], 0%; in assay [11] it was 43%; in assay [12], 69%. The inhibition was 14% in assay [13]; 67% in assay [14]; 3% in assay [15]; 16% in assay [16]; -1% in [17]; -7% in assay [18]. Further, the inhibition in assay [19] came out at 73%; in assay [20] it was 16%; in assay [21], 2%; in assay [22] it was 18%; in assay [23] it was 24%; in assay [24], 48%.
Take `Cc1n[nH]c2ccc(-c3cncc(OC[C@@H](N)Cc4c[nH]c5ccccc45)c3)cc12`: the result in [25] was Active.
With `CCCc1cc(-c2cncc(OC[C@@H](N)Cc3c[nH]c4ccccc34)c2)cc2c(C)n[nH]c12`, the outcome in assay [25] was inactive.
Consider `O=C(NCCCNc1nc(Nc2cccc(NC(=O)N3CCCC3)c2)ncc1I)c1cccs1`, for which the inhibition in assay [1] is 29%; in assay [2], 93%; in assay [3], 91%; in [4], 37%; in assay [5], 14%; in assay [6] it was 48%. Further, the inhibition in [7] was 72%; in assay [8] it was 36%; in [9] it was 97%; in assay [10] it was 8%; in assay [11] it was 26%; in [12], 50%. Moreover, the inhibition in assay [13] came out at 13%; in assay [14] it was 69%; in assay [15] it was 7%; in [16], 56%; in assay [17], 89%; in [18] it was 13%. The inhibition in assay [19] was 39%; in assay [20] it was 17%; in assay [21], 84%; in assay [22], 84%; in assay [23], 38%; in [24], 28%.
